Source: ChEMBL document CHEMBL5678817, “FTBMT, a Novel and Selective GPR52 Agonist, Demonstrates Antipsychotic-Like and Procognitive Effects in Rodents, Revealing a Potential Therapeutic Agent for Schizophrenia” (J Pharmacol Exp Ther, 2017)
Activity calls are given as the source filed them. The rule behind the calls is not given here.

What was measured:
[1] = target: T1, G protein-coupled receptor 52 (Rattus norvegicus, UniProt A0A8I5ZQK1); assay: Agonist activity at rat GPR52 expressed in CHO cells assessed as increase in intracellular cAMP level incubated for 30 mins by Alphascreen assay; format: cell-based
In short: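 CHO cells stably expressing human, mouse or rat GPR52, plus naïve CHO cells, at 10,000 cells/well. Stimulated in cAMP assay buffer for 30 min at 37 °C. Intracellular cAMP read by AlphaScreen.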

[2] = target: Beta-2 adrenergic receptor (Homo sapiens) (UniProt P07550); assay: Inhibition of Adrenergic beta2 receptor (unknown origin) at 10 uM relative to control
In short: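 Single-point screen at 10 μM across receptor, ion channel and enzyme binding or activity assays. Expressed as percent inhibition versus control; negative values denote stimulation.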

Homo sapiens [3] = species on record: Homo sapiens; assay: Inhibition of Nicotinic acetylcholine receptor (unknown origin) at 10 uM relative to control
In short: (§1)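 Part of a 98-target external biochemical selectivity panel that used radioligand/receptor binding-type assays. Compound tested once at 10 µM. Results are reported as % inhibition versus control; negative values mean stimulation of receptor activity.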

Homo sapiens [4] = species on record: Homo sapiens; assay: Inhibition of KATP (unknown origin) at 10 uM relative to control; in short: as §1
[5] = target: Neuromedin-K receptor (Homo sapiens) (UniProt P29371); assay: Inhibition of Tachykinin NK3 receptor (unknown origin) at 10 uM relative to control
In short: (§2)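 Binding and enzyme panel run by an outside contractor against receptors, ion channels and enzymes. Each assay used a single 10 μM test concentration, and results are expressed as percent inhibition. A negative value means stimulation of receptor activity or activation of enzyme activity.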

[6] = target: Vasopressin V1a receptor (Homo sapiens) (UniProt P37288); assay: Inhibition of Vasopressin V1A receptor (unknown origin) at 10 uM relative to control; in short: as §2
[7] = target: T1, G protein-coupled receptor 52; assay: Agonist activity at GPR52 in rat Striatal neuron assessed as increase in intracellular cAMP level […] by Alphascreen assay; format: cell-based
[8] = target: G-protein coupled receptor 52 (Mus musculus) (UniProt P0C5J4); assay: […] agonist activity at GPR52 in ICR mouse assessed as increase in DARPP-32 phosphorylation at thr34 residue upto 1 uM incubated for 5 mins; format: functional
In short: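 Acute 500 μm coronal NAc slices from male ICR mice (8–10 weeks) recovered 60 min at 30 °C in oxygenated Krebs-HCO3 pH 7.4 (adenosine deaminase for first 30 min). Exposed 5 min to 0.01–1 μM, frozen, denatured in 1% SDS with 50 mM NaF. Phospho-Thr34 and total DARPP32 quantified by Western blot densitometry; n = 9.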

Mus musculus [9] = assay: Antipsychotic activity in GPR52 knockout ICR mouse assessed as inhibition of MK-801-induced hyperactivity at 30 mg/kg, po pretreated with compound for 1 hr followed by MK-801 addition and measured after 90 mins; format: functional, organism-based; conditions: time 150.0 min
Mus musculus [10] = assay: Antipsychotic activity in C57BL/6N mouse assessed as increase in c-fos positive cells in dorsomedial striatum at 30 mg/kg, po measured for 2 hrs by immunohistochemistry analysis; format: functional, organism-based
Mus musculus [11] = assay: Antipsychotic activity in C57BL/6N mouse assessed as increase in c-fos positive cells in entorhinal cortex at 30 mg/kg, po measured for 2 hrs by immunohistochemistry analysis; format: functional, organism-based
Mus musculus [12] = assay: Antipsychotic activity in C57BL/6N mouse assessed as increase in c-fos positive cells in frontal cortex at 30 mg/kg, po measured for 2 hrs by immunohistochemistry analysis; format: functional, organism-based

T1 sequence (A0A8I5ZQK1 whole entry): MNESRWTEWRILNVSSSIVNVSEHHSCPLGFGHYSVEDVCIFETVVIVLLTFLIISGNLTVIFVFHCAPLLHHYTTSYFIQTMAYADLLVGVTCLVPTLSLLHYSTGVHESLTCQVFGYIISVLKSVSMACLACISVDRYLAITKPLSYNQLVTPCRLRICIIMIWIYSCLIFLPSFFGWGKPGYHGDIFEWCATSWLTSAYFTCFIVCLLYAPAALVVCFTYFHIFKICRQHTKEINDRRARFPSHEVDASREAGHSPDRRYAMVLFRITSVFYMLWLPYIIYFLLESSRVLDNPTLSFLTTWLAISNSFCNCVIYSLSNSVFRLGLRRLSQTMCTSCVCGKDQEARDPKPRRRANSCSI
Chain of G-protein coupled receptor 52 (Mus musculus) (P0C5J4 whole entry): as the sequence (A0A8I5ZQK1 whole entry) above, with V14M, D250E, Q333E, G342A, R348Q counted along it
Chain of Beta-2 adrenergic receptor (Homo sapiens) (P07550 whole entry, looked up): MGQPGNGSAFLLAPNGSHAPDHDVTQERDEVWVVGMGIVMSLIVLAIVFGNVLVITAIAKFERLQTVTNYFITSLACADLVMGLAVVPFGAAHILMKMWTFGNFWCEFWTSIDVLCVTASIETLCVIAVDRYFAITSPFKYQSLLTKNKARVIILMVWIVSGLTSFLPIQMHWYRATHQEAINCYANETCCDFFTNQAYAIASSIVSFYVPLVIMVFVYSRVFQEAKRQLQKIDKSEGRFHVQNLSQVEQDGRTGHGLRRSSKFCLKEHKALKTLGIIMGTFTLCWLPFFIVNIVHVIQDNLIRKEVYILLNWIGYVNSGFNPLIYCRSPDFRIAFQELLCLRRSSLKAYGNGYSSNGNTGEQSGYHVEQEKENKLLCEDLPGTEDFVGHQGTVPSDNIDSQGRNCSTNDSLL
Chain of Vasopressin V1a receptor (Homo sapiens) (P37288 whole entry, looked up): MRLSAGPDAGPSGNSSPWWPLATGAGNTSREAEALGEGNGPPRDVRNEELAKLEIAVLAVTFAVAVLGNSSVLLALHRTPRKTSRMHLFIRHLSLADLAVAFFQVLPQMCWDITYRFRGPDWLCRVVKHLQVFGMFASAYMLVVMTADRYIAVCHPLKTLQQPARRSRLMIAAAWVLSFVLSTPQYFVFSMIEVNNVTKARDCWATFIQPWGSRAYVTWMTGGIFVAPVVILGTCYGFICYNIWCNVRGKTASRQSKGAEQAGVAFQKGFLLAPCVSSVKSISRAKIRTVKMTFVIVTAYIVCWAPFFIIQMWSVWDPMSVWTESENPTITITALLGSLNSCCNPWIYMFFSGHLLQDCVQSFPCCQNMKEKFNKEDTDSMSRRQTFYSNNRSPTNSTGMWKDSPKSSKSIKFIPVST
Chain of Neuromedin-K receptor (Homo sapiens) (P29371 whole entry): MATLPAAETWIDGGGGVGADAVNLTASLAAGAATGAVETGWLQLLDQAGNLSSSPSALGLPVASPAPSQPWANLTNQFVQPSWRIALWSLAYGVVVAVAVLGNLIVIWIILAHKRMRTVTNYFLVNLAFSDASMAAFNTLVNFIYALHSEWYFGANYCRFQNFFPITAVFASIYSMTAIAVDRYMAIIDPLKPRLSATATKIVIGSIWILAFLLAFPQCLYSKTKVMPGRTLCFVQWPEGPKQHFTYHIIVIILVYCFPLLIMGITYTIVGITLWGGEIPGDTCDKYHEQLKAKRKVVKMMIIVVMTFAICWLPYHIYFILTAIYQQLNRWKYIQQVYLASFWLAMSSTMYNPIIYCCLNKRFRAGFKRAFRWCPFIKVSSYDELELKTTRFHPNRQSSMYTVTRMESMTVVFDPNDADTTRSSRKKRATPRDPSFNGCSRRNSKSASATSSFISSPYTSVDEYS

Compound Cc1cc(-n2nc(Cc3cc(F)cc(C(F)(F)F)c3)nc2C)ccc1C(N)=O [TP-024] has an EC50 [1] of 135 nM, an inhibition [2] of -5% and an inhibition (Homo sapiens [3]) of -2%. The inhibition (Homo sapiens [4]) was -1%, the inhibition [5] was 20% and the inhibition [6] was 14%. For the same compound, the EC50 [7] was 151 nM, the Activity [8] was “Active” and the Activity (Mus musculus [9]) was “inactive”. The Activity (Mus musculus [10]) was “Active”, the Activity (Mus musculus [11]) was “Active” and the Activity (Mus musculus [12]) was “Active”.
